Autophagy mod – modulators of autophagy; MEF GFP-LC3 puncta imaging; test concentration mostly 10 µM; calls only at 10 µM (by protocol); actives 0.98% (n = 190,000); AID 463193;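 active = percentage of spot-positive cells more than 3 SD above its plate mean, without a fluorescence outlier flag or 80% toxicity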;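 also: spot-positive cell cutoff set from DMSO-treated cells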
ABCG2 block – inhibitors of human ABCG2 transporter, ABCB1 counter-screen | IgMXP3 cells, JC-1 efflux, flow cytometry | inhibition, % at 6.6 µM | actives 0.1% (n = 190,000) | AID 1325;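 active = inhibition above 80%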;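 also: 0% = DMSO and 100% = nicardipine control wells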
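test system = two drug-resistant human cell lines, ABCG2 and ABCB1 | amount = 3 million cells/mL final, two lines in 1:1 ratio | reagent = JC-1 transporter substrate | doses = one concentration, 6.6 µM final | incubation = 10 min at 25 °C | signal = flow cytometric JC-1 green MFI at 530 nm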
Arbovirus inh – blocks arbovirus infection; arbovirus infection cell-based antiviral screen; inhibition, % at 10 µM; actives 0.37% (n = 200,000); AID 1251; in the data active = inhibition above about 30%
MT stabilizer – microtubule stabilization, imaging screen; HeLa tubulin immunostaining HCS, 24 h; share of cells brighter than vehicle mean+2SD; % tubulin-high responders, % at 10 µM; actives 0.83% (n = 200,000);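 active = plate Z-score above 3 for both tubulin-high and condensed-nucleus cell shares, with cell loss under 80%, at 10 µM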;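 also: anti alpha tubulin signal scored within the nucleus-defined area of each cell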
ABCB1 inh – human ABCB1 inhibition, ABCG2 as counter-screen; CCRF-Adr cells, JC-1 efflux, flow cytometry; inhibition, % at 6.6 µM; actives 0.067% (n = 190,000); in the data active = inhibition above about 40%;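 also: 0% = vehicle and 100% = reference inhibitor; higher value means more JC-1 retained so stronger ABCB1 efflux block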
Target sequence (P08183 whole entry, looked up): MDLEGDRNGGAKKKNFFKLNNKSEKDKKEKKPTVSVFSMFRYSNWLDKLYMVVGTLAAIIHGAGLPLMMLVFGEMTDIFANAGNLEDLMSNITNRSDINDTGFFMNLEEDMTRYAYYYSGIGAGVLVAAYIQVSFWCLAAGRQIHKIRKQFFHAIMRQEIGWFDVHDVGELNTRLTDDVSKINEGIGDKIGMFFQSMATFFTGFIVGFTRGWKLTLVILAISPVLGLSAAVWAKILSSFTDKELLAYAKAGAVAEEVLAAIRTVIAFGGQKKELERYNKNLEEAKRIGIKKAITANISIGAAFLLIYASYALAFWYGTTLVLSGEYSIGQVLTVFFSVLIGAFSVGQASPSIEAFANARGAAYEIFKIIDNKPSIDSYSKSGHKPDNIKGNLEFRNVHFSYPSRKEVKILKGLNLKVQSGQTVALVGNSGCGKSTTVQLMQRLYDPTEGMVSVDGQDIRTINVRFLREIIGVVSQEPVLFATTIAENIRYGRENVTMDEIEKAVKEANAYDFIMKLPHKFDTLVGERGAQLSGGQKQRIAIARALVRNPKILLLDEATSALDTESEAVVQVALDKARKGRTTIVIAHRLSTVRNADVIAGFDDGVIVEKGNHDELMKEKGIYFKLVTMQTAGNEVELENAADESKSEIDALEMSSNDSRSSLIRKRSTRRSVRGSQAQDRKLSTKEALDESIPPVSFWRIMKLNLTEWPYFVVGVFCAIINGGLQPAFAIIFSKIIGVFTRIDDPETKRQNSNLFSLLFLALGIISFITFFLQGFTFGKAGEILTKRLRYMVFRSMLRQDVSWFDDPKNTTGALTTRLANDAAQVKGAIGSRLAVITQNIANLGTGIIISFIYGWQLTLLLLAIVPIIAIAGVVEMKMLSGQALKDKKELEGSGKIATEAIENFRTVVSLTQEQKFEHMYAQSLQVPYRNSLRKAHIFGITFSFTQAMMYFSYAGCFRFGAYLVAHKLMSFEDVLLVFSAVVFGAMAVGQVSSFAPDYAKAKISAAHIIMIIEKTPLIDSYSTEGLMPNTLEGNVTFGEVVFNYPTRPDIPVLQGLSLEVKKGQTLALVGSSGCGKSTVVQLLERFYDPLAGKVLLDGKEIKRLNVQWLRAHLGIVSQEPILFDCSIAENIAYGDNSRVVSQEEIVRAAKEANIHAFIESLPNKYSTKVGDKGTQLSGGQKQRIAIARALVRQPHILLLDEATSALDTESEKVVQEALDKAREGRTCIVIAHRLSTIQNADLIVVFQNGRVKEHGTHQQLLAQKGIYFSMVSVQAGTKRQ
bCat nuc transl – alters nuclear translocation of beta-catenin in HeLa cells. immunofluorescence imaging. nuclear translocation activity, % at 5 µM. actives 0.3% (n = 190,000). AID 1665;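 active = nuclear translocation activity above 50% at 5 µM, with a well cell count of 50 or more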;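 also: per-cell ratio of nuclear to cytoplasmic median beta-catenin stain intensity; plate controls were DMSO negative control for no effect and GSK-3 inhibitor IX positive control for full effect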
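Test system: HeLa cells, endogenous beta-catenin; Compound: single 5 µM dose plus 0.02–20 µM confirmation series; Times: compound exposure 24 h at 37°C; Signal: fluorescence imaging of beta-catenin antibody stain plus DAPI; Read-out: % activation, nuclear-to-cytoplasmic median beta-catenin signal ratio per cell.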
ABCB1 confirm – confirmation of human ABCB1 transporter inhibitors, ABCG2 counter-screen; CCRF-Adr cells, JC-1 efflux, flow cytometry; AID 1451; shares compounds with ABCG2 block; inhibition, % at 6.6 µM; actives 7% (n = 270);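 active = inhibition of pump activity above 50%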;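 also: 0% = DMSO and 100% = nicardipine full pump inhibition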
ABCG2 single pt – confirmation of human ABCG2 transporter inhibitors, ABCB1 counter-screen; shares compounds with ABCG2 block; IgMXP3 cells, JC-1 efflux, flow cytometry; inhibition, % at 6.6 µM; actives 6% (n = 270);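 active = inhibition above 50%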;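 also: 0% = DMSO wells and 100% = nicardipine pump inhibitor wells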
IgMXP3 autofluor – IgMXP3 autofluorescence flag for ABCG2 confirmation. shares compounds with ABCG2 block. IgMXP3 cells, compound autofluorescence 488/530 nm, flow; hits give high values. fluorescence at 6.6 µM. actives 30% (n = 270). AID 1480;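 active = fluorescence in ABCG2-expressing cells above the plate's control-well mean plus 3 SD, cut at about 15 in these data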;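 also: median cell fluorescence with compound minus that of DMSO-treated control cells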
CCRF-Adr fluor – counter-screen for ABCB1 inhibitors: compound fluorescence in CCRF-Adr cells. AID 1483. shares compounds with ABCG2 block. actives 30% (n = 270). compound autofluorescence 488/530 nm, flow cytometry; hits give high values. fluorescence at 6.6 µM;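 active = fluorescence beyond the plate control mean plus 3 SD, with a fluorescence-to-maximum score over 2, cut at about 25 in these data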
Active calls of the source: *. A selection: hits, their analogues and other compounds. The true share with any hit is near 2.1%.

`Cc1sc(N)nc1C12CC3CC(CC(C3)C1)C2` gave Autophagy mod inactive, ABCG2 block 1, Arbovirus inh -1, MT stabilizer 4, ABCB1 inh 0 and bCat nuc transl -1.
For S=c1[nH]nc(-c2ccc3ccccc3n2)n1-c1ccc2ncccc2c1 the results were Autophagy mod inactive, ABCG2 block 64, Arbovirus inh -1, MT stabilizer 2, ABCB1 inh 0, bCat nuc transl -1, ABCB1 confirm 6, ABCG2 single pt 11, IgMXP3 autofluor 32* and CCRF-Adr fluor 20.
Screening COc1cc(CC(=O)OCC(=O)Nc2cc([N+](=O)[O-])ccc2Cl)cc(OC)c1OC returned Autophagy mod inactive, ABCG2 block 81*, Arbovirus inh -3, MT stabilizer 6, ABCB1 inh 3, bCat nuc transl -2, ABCB1 confirm 3, ABCG2 single pt 41, IgMXP3 autofluor 21* and CCRF-Adr fluor -1.6.
Screening O=C(NCc1ccccc1)NC(O)C(Cl)(Cl)Cl (stereo not given) returned Autophagy mod inactive, ABCG2 block 2, Arbovirus inh 4, MT stabilizer 2, ABCB1 inh 1 and bCat nuc transl 2.
Cc1ccccc1C(=O)Nc1ccc(-c2nc3ccc(C(=O)c4ccccc4)cc3[nH]2)cc1 was read as Autophagy mod inactive, ABCG2 block -1, Arbovirus inh -30, MT stabilizer 3, ABCB1 inh 0 and bCat nuc transl 6.
Screening O=c1oc2ccccc2cc1-c1nc2c(s1)CCCC2 returned Autophagy mod inactive, ABCG2 block 55, Arbovirus inh 1, MT stabilizer 4, ABCB1 inh 7, bCat nuc transl -3, ABCB1 confirm 6, ABCG2 single pt 10, IgMXP3 autofluor 12 and CCRF-Adr fluor 2.
Screening CCCCOC(=O)Nc1ccc(C(=O)OCCC)cc1 returned Autophagy mod inactive, ABCG2 block 73, Arbovirus inh -3, MT stabilizer 3, ABCB1 inh 1, bCat nuc transl -2, ABCB1 confirm 0, ABCG2 single pt 29, IgMXP3 autofluor 5.2 and CCRF-Adr fluor 19.
Screening CSc1nc(N2CCCC2)c2c(c1C#N)CC(C)(C)OC2 returned Autophagy mod inactive, ABCG2 block 63, Arbovirus inh 8, MT stabilizer 3, ABCB1 inh 7, bCat nuc transl 1, ABCB1 confirm 16, ABCG2 single pt 32, IgMXP3 autofluor 0.96 and CCRF-Adr fluor 0.11.
Screening O=C(Nc1nc2ccc([N+](=O)[O-])cc2s1)c1c(F)cccc1F returned Autophagy mod inactive, ABCG2 block 80, Arbovirus inh 9, MT stabilizer 2, ABCB1 inh 1, bCat nuc transl -3, ABCB1 confirm 0, ABCG2 single pt 30, IgMXP3 autofluor -3.4 and CCRF-Adr fluor -5.7.
Screening CCC(=O)Nc1cccc(C(=O)OCc2cccc([N+](=O)[O-])c2)c1 returned Autophagy mod inactive, ABCG2 block 93*, Arbovirus inh -1, MT stabilizer 5, ABCB1 inh 4, bCat nuc transl 0, ABCB1 confirm 6, ABCG2 single pt 28, IgMXP3 autofluor 0.66 and CCRF-Adr fluor -1.8.
`O=C(CSc1nnc(-c2cccnc2)n1Cc1ccco1)c1ccccc1` gave Autophagy mod inactive, ABCG2 block 11, Arbovirus inh 2, MT stabilizer 3, ABCB1 inh 1 and bCat nuc transl -1.
Cc1c(C#N)c(NC(=O)CCl)n(Cc2ccc(F)cc2)c1C was read as Autophagy mod inactive, ABCG2 block 12, Arbovirus inh -9, MT stabilizer 6, ABCB1 inh 45*, bCat nuc transl -1, ABCB1 confirm 1, ABCG2 single pt 1, IgMXP3 autofluor 4.9 and CCRF-Adr fluor 8.6.
`COc1ccc([N+](=O)[O-])cc1NC(=O)C(C)Sc1ccc(C)cc1` (stereo not given) gave Autophagy mod inactive, ABCG2 block 82*, Arbovirus inh -4, MT stabilizer 6, ABCB1 inh 2, bCat nuc transl -2, ABCB1 confirm 5, ABCG2 single pt 35, IgMXP3 autofluor 3.6 and CCRF-Adr fluor 3.8.
`C/C(=N\OCc1ccccc1C#N)c1cc2ccccc2o1` gave Autophagy mod inactive, ABCG2 block 7, Arbovirus inh -10, MT stabilizer 2, ABCB1 inh 1 and bCat nuc transl 1.
`COc1ccc(-c2nn(-c3ccccc3)cc2/C=C/C(=O)N2CCN(c3ccccn3)CC2)cc1` gave Autophagy mod inactive, ABCG2 block 33, Arbovirus inh -6, MT stabilizer 2, ABCB1 inh 48*, bCat nuc transl -1, ABCB1 confirm 33, ABCG2 single pt 22, IgMXP3 autofluor 18* and CCRF-Adr fluor 4.3.
Screening NS(=O)(=O)c1ccc(NC(=S)N2CCN(Cc3ccc(Cl)c(Cl)c3)CC2)cc1 returned Autophagy mod inactive, ABCG2 block 11, Arbovirus inh -13, MT stabilizer 7, ABCB1 inh 2 and bCat nuc transl 1.
`OCCCNCc1cccc2ccccc12` gave Autophagy mod inactive, ABCG2 block 0, Arbovirus inh 1, MT stabilizer 2, ABCB1 inh 2 and bCat nuc transl 2.
For CCCCCn1c(CN2CCN(Cc3ccccc3)CC2)nc2c1c(=O)n(C)c(=O)n2C the results were Autophagy mod inactive, ABCG2 block 28, Arbovirus inh -7, MT stabilizer 3, ABCB1 inh 57*, ABCB1 confirm 23, ABCG2 single pt 14, IgMXP3 autofluor 0.81 and CCRF-Adr fluor -2.4.
COc1ccccc1N1CCN(C(=O)Nc2cccc(Cl)c2)CC1 was read as Autophagy mod inactive, ABCG2 block 1, Arbovirus inh -5, MT stabilizer 2 and ABCB1 inh 0.
`CCN(CC)c1ccc(/C=C2/C(=O)c3ccc(C(=O)O)cc3C2=O)cc1` gave Autophagy mod inactive, ABCG2 block active, Arbovirus inh 0, MT stabilizer 3, ABCB1 inh 140*, bCat nuc transl -2, ABCB1 confirm -46, ABCG2 single pt -162, IgMXP3 autofluor 251* and CCRF-Adr fluor 169*.

Screens: PubChem, several laboratories
